In ChEMBL document CHEMBL1130113 (J Med Chem, 1997):
Where a SMILES comes first, the peptide text is derived from it. [ ]: non-standard residue; d: D form. Aib = CC(C)(N)C(=O)O

How the values were obtained:
[1] = target: Mu-type opioid receptor (Cavia porcellus, UniProt P97266); assay: Functional biological activity for mu opioid receptor was determined in vitro, on guinea pig ileum (GPI).; type: tissue-based
How it was run: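 A 2-3 cm guinea pig ileum segment was held in a 20 mL organ bath with 70 µM hexamethonium bromide and 0.125 µM mepyramine maleate, gassed with 95% O2/5% CO2 at 36 °C. Transmural stimulation used 0.5 ms square-wave pulses at 0.1 Hz, at 1.5× maximal-twitch voltage (~30 V). Twitch inhibition was read from dose-response curves against dermorphin or morphine.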

[2] = IC50 ratio measured as the IC50 value of GPI to that of MVD.; type: functional
[3] = target: Delta-type opioid receptor (Rattus norvegicus, UniProt P33533); assay: Affinity was assessed using competitive binding assay labeled with [3H]DPDPE (6.3 nM) for Opioid receptor delta 1
How it was run: (§1)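 Rat brain synaptosomal membranes, preincubated, in duplicate tubes. Buffer 50 mM HEPES pH 7.5, 5 mM MgCl2, glycerol, protease inhibitors. Equilibrium incubation 120 min at room temperature (22-23 °C). Labeled peptide displaced by 6-14 analogue concentrations spanning a 1000-fold range. Filtered on glass fiber and washed 3× with ice-cold buffer containing 0.01% BSA. Ki from IC50 by Cheng-Prusoff.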

[4] = target: Delta-type opioid receptor (Mus musculus, UniProt P32300); assay: Functional biological activity for Opioid receptor delta 1 was determined in vitro, on mouse vas deferens (MVD).; type: tissue-based
[5] = target: Mu-type opioid receptor (Rattus norvegicus, UniProt P33535); assay: Affinity was assessed using competitive binding assay labeled with [3H]- DAGO (1.28 nM) for Opioid receptor mu 1; how it was run: as §1
[6] = target: Opioid receptors; mu & delta (Homo sapiens) (UniProt P41143+P35372); assay: Selectivity ratio measured as the Ki ratio of mu receptor th that of delta receptor; type: protein assay
How it was run: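 Ratio of Ki values for mu and delta receptors. Both were measured in rat brain synaptosomal membranes in 50 mM HEPES pH 7.5 with 5 mM MgCl2, glycerol and protease inhibitors, for 120 min at 22-23 °C. Radioligand was displaced by 6-14 concentrations over a 1000-fold range. Bound ligand was collected by glass-fiber filtration, and Ki came from IC50 by Cheng-Prusoff.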

Sequence of Delta-type opioid receptor (Rattus norvegicus, UniProt P33533) (P33533 whole entry): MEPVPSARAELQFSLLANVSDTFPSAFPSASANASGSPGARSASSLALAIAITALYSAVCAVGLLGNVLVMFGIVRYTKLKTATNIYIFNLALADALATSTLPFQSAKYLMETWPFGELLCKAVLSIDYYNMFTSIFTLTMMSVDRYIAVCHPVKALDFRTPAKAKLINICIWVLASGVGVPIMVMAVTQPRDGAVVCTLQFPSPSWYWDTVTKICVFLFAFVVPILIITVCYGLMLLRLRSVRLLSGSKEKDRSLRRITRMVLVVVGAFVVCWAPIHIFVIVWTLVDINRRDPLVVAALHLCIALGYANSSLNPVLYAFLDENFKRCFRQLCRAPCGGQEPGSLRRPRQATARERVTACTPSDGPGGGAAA
Sequence of Mu-type opioid receptor (Cavia porcellus, UniProt P97266) (P97266 whole entry): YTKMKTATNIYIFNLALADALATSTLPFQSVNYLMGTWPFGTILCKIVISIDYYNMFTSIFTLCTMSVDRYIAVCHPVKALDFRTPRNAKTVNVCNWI
Sequence of Delta-type opioid receptor (Mus musculus, UniProt P32300) (P32300 whole entry): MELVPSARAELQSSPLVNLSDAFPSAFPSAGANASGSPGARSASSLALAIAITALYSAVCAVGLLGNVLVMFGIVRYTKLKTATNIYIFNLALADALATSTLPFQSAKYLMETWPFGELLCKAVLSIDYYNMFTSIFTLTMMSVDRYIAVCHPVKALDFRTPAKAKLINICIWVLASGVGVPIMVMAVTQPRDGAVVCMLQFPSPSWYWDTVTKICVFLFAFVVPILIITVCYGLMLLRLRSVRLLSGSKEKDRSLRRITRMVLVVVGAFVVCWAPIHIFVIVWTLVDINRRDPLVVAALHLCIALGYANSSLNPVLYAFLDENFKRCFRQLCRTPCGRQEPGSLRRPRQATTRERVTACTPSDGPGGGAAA
Sequence of Mu-type opioid receptor (Rattus norvegicus, UniProt P33535) (P33535 whole entry): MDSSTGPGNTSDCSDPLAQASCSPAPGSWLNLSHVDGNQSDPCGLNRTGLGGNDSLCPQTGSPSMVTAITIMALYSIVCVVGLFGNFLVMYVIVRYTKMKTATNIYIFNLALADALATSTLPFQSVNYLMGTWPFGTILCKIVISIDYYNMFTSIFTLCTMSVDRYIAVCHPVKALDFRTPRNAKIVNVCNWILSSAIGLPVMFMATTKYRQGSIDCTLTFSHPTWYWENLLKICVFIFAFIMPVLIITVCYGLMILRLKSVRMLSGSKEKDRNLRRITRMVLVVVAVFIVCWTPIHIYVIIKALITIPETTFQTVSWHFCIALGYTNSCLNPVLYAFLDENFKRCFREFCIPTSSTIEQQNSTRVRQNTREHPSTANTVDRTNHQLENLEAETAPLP
Sequence of Opioid receptors; mu & delta (Homo sapiens) (P35372 whole entry, looked up): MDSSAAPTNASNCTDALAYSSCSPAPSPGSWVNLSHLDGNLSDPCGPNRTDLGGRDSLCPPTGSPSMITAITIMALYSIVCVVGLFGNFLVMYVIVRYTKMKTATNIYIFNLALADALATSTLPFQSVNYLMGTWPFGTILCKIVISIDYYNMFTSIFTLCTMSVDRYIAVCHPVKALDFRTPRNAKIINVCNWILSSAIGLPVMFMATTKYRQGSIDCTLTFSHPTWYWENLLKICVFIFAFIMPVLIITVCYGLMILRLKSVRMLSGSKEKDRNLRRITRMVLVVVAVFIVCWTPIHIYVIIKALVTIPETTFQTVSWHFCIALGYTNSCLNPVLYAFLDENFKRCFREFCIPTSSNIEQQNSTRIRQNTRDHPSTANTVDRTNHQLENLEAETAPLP
Sequence of Opioid receptors; mu & delta (Homo sapiens) (P41143 whole entry, looked up): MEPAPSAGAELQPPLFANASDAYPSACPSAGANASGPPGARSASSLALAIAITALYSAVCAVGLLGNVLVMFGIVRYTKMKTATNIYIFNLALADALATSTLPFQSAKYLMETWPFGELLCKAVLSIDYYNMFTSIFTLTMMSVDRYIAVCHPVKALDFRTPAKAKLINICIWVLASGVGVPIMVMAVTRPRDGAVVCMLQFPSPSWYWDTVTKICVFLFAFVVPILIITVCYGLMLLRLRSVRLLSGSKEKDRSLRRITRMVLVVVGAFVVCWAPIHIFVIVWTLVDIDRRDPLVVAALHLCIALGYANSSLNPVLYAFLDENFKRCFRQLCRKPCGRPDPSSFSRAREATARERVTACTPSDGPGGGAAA

CC(NC(=O)[C@@H](N)Cc1ccc(O)cc1)C(=O)N[C@@H](Cc1ccccc1)C(=O)N[C@@H](CC(=O)O)C(=O)N[C@H](C(=O)N[C@H](C(=O)NCC(N)=O)C(C)C)C(C)C (single isomer, unassigned) [DELTORPHIN C]
IC50 [1]: 420 nM

CC(C)[C@H](NC(=O)[C@@H](NC(=O)[C@@H](CC(=O)O)NC(=O)C(C)(C)NC(=O)C(C)(C)NC(=O)[C@@H](N)Cc1ccc(O)cc1)C(C)C)C(=O)NCC(N)=O
IC50 ratio [2]: > 21

CC(C)[C@H](NC(=O)[C@H](CC(=O)O)NC(=O)[C@H](Cc1ccccc1)NC(=O)C(C)(C)NC(=O)[C@@H](N)Cc1ccc(O)cc1)C(=O)N[C@H](C(=O)NCC(N)=O)C(C)C (H-Y[Aib]FDVVG-NH2)
Ki [3]: 0.12 nM
IC50 [4]: 1.44 nM
IC50 ratio [2]: > 7000
IC50 [1]: > 10 nM
Ki [5]: 1.02 µM

CC(C)[C@H](NC(=O)[C@@H](NC(=O)C(C)(C)NC(=O)[C@H](Cc1ccccc1)NC(=O)[C@@H](C)NC(=O)[C@@H](N)Cc1ccc(O)cc1)C(C)C)C(=O)NCC(=O)O
Ki [3]: 0.11 nM
Ki [5]: 0.00448 µM

CC(C)[C@H](NC(=O)[C@@H](NC(=O)C(C)(C)NC(=O)[C@H](Cc1ccccc1)NC(=O)[C@@H](C)NC(=O)[C@@H](N)Cc1ccc(O)cc1)C(C)C)C(=O)NCC(N)=O
Ki [3]: 0.2 nM
IC50 [4]: 0.36 nM
IC50 ratio [2]: 13
IC50 [1]: 4.5 nM
Ki [5]: 0.00043 µM

CC(C)[C@H](NC(=O)[C@H](CC(=O)O)NC(=O)C(C)(C)NC(=O)C(C)(C)NC(=O)[C@@H](N)Cc1ccc(O)cc1)C(=O)N[C@H](C(=O)NCC(N)=O)C(C)C
Ki [3]: 3.62 nM
IC50 [4]: 70 nM
IC50 [1]: > 10 nM
Ki [5]: 15.2 µM

CC(C)[C@H](NC(=O)[C@H](CC(=O)O)NC(=O)[C@@H](C)NC(=O)[C@@H](C)NC(=O)[C@@H](N)Cc1ccc(O)cc1)C(=O)N[C@H](C(=O)NCC(N)=O)C(C)C
Ki [3]: 5.72 nM
Ki [5]: 13.6 µM

CC(C)[C@H](NC(=O)[C@H](CC(=O)O)NC(=O)C(C)(C)NC(=O)[C@@H](C)NC(=O)[C@@H](N)Cc1ccc(O)cc1)C(=O)N[C@H](C(=O)NCC(N)=O)C(C)C
Selectivity ratio [6]: 5680
Ki [3]: 0.8 nM
IC50 [4]: 57.3 nM
IC50 ratio [2]: > 175
IC50 [1]: > 10 nM
Ki [5]: 4.54 µM

CC(C)[C@H](NC(=O)[C@H](CC(=O)O)NC(=O)C(C)(C)NC(=O)[C@@H](N)Cc1ccc(O)cc1)C(=O)N[C@H](C(=O)NCC(N)=O)C(C)C (H-Y[Aib]DVVG-NH2)
Ki [3]: 2630 nM
Ki [5]: 441 µM
